Screening data deposited in PubChem BioAssay by several laboratories.
Only some compounds are listed: those with a hit (about 9.4% of all), similar ones and a draw of the others.
Beta cell apopt – blocks beta cell apoptosis; 300,000 tested, 0.8% active; AID 435005; INS-1E cytokine-induced death, ATP luminescence, 48 h; percent of positive-control rescue, neutral wells zero; protection from apoptosis, % (test concentration not listed);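 active = Every replicate reaches about 75%, or at least half do and their mean reaches it too, limit read from the data; inconclusive = At least half of replicates reach the limit but their mean does not; inactive = Under half of replicates reach the limit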;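 also: 0% = cytokine-treated negative control wells and 100% = positive control rescue; higher means more ATP so stronger rescue from cytokine killing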
T cruzi repl – blocks replication of Trypanosoma cruzi | T. cruzi beta-gal in NIH3T3, luminescence, 90 h | inhibition, % (concentration not given with the values) | 300,000 tested, 1.4% active;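 active = mean inhibition across valid replicates above about 55%, limit read from the data; inconclusive = mean below that limit but half or more replicates reach it; inactive = mean below it, under half of replicates reach it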;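 also: signal also drops with host cell toxicity which is not excluded here; 0% = plate median of DMSO wells and 100% = zero luminescence signal; higher percent means less beta-gal luminescence so fewer parasites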
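System: Mouse NIH/3T3 fibroblasts infected with β-gal-expressing T. cruzi Tulahuen C4 | Quantity: NIH/3T3 cells, 5,000 per well | Reagent: 5000 reporter trypomastigotes per well | Dosing: Compound pinned at 50 nL/well, DMSO | Schedule: 3 h host attachment, then at least 90 h co-culture | Detection: GalScreen luminescence, 60 min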
CSC inhib – cancer stem cell inhibition; cancer stem cell-like cells viability, luminescence; inhibition, % at 7.5 µM; 300,000 tested, 1.1% active; in the data active = inhibition above about 75%; inconclusive = no clear call, values can overlap the other calls; tested in HMLE shEcad cells
L major viab – Leishmania major promastigote growth inhibition; Leishmania major promastigotes, resazurin fluorescence viability; inhibition, % at 10 µM; 200,000 tested, 9% active; AID 1063; in the data active = inhibition above about 50%;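 also: promastigotes grown with compound for 44 hours at 28 °C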
SKKanGAS inh – SKKanGAS growth inhibition. S. pyogenes SKKanGAS, kanamycin growth, BacTiter-Glo, 6 h. inhibition, % at 7.5 µM. 300,000 tested, 1.3% active;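 active = mean replicate score, as percent of positive control median, at least 50; inconclusive = mean below 50 but one replicate at or above 50; inactive = mean and every replicate below 50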;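 also: strain carries kanamycin resistance gene driven by streptokinase promoter and grows in 40 µg/ml kanamycin; loss of luminescence reflects streptokinase promoter inhibition or plain growth inhibition; 0% = median of DMSO wells and 100% = positive control at its reference dose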
Mdm2-MdmX inh – inhibitors of human Mdm2/MdmX interaction. SaOS-2 split-luciferase Mdm2/MdmX complementation, luminescence. 330,000 tested, 3% active. AID 485346. inhibition, % at 8 µM. O15151+Q00987;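 active = inhibition of at least 50% at 8 µM in the primary screen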
Mdm2 MdmX conf – confirmation of human Mdm2/MdmX interaction inhibitors | shares compounds with Mdm2-MdmX inh | Mdm2-MdmX binding, luminescent assay | inhibition, % at 8 µM | 10,000 tested, 55% active | AID 489028; in the data active = inhibition above about 40%
Full FLuc ctr – full-length luciferase inhibition in Mdm2/MdmX counter-screen | shares compounds with Mdm2-MdmX inh | SaOS-2 full-length luciferase counterscreen, luminescence | inhibition, % at 8 µM | 6,200 tested, 77% active;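 active = mean inhibition at 8 µM reaching about 37%, which flags the compound as non-specific, limit read from the data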;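 also: p53-null SaOS-2 cells with luciferase driven by a doxycycline-inducible promoter; compound on cells about two nights before reading with doxycycline added after day one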
Active calls of the source: *; ? = inconclusive; / = not tested or not shown; ! = a repeat was not active.

SMILES	Beta cell apopt	T cruzi repl	CSC inhib	L major viab	SKKanGAS inh	Mdm2-MdmX inh	Mdm2 MdmX conf	Full FLuc ctr
O=C(N1CCN(c2ccccn2)CC1)N1c2ccccc2Sc2ccccc21	12	20	73	19	7	79*	68*	78*
CCCN(CC(=O)Nc1ccccc1C)C(=O)Cc1n[nH]c(=O)c2ccccc12	-4	/	/	/	/	21	/	/
O=C1c2ccccc2S(=O)(=O)N1Cc1nc2ccccc2s1	-3	-17	-2	-6	3	90*	87*	33
Cc1ccnc(N2C(=O)c3cccc4c([N+](=O)[O-])ccc(c34)C2=O)c1	18	64*	121*	100*	-3	100*	6	/
Cc1cc(Cl)n2ncc(-c3ccccc3)c2n1	-8	-19	-2	/	-2	63*	8	/
CC1c2cc3c(cc2CCN1C(=O)c1cccc(Cl)c1)OCCCO3 (centres undefined)	6	6	36	/	1	57*	44*	62*
Cc1ccccc1NCc1ccc(O)c2ncccc12	/	31	-7	100*	0	84*	76*	41*
COc1cccc(-c2nc(-c3ccccn3)no2)c1	/	0	17	12	9	55*	33	57*
CCN(CC)CCNC(=O)C(=O)NCC1OCCN1S(=O)(=O)c1ccc([N+](=O)[O-])cc1 (centres undefined)	-9	35	19	-4	-4	-18	/	/
CCCCOc1ccc(-c2ncc(N)cn2)cc1	-5	24	0	/	5	-51	/	/
Oc1ccc(CNc2ccccc2)c2cccnc12	105*	-6	19	66*	-3	86*	44*	51*
COCCN(C(=O)CSc1nnc(-c2ccccc2OC)o1)c1c(N)n(CC(C)C)c(=O)[nH]c1=O	0	-15	-12	/	-23	3	/	/
CCn1cc(C(=O)Nc2cccc(C)c2)c(=O)c2ccc(C)nc21	-2	-12	-11	9	6	14	/	/
COc1ccc(NC(=O)Nc2c(O)ccc3ccccc23)cc1	-2	-5	17	/	7	30	/	/
Cc1ccc(CNC(=O)CSc2nc3c(sc4ccccc43)c(=O)n2CCCN2CCCC2)cc1	-2	64*	17	100*	2	51*	48*	42*
C#CCOCCOCCOCCNc1nc(N2CCN(C(=O)CCCCCCCCCCNC(=O)Cn3cc(C[C@@H](C)O)nn3)CC2)nc(N2CCN(C(=O)CCCCCCCCCCNC(=O)[C@@H]([C@H](C)CC)n3cc(CCCCCN)nn3)CC2)n1	84*	/	124*	/	/	98*	77*	27
Cc1ccc(N(CC(=O)NCc2ccccc2Cl)S(=O)(=O)c2cccs2)cc1	5	27	-5	2	1	-8	/	/
Oc1c(Cl)cc(Cl)cc1C1Nc2ccccc2-n2cccc21 (centres undefined)	0	-5	3	/	1	-13	/	/
Oc1ccc(Br)cc1-c1nc2cnccn2c1NC1CCCC1	-7	-4	16	4	22	79*	57*	20
COc1ccc(CNc2oc(COc3ccccc3)nc2C#N)cc1	-4	36	7	0	-6	17	/	/
O=C(NNc1nc2c(F)cccc2s1)c1cc(=O)c2ccccc2o1	-1	-9	9	-6	29	-74	/	/
Cc1c(C#N)c2ccccc2n1CC(=O)NCCc1c[nH]c2ccccc12	/	-4	1	27	-3	22	/	/
COc1ccc(C(=O)N/C=C/n2cnc3cc(C(F)(F)F)ccc32)cc1	-8	-6	3	/	-1	6	/	/
COC(=O)c1cccc(Nc2nc(-c3cccnc3)nc3ccccc23)c1	28	50	31	/	3	70*	43*	72*
Cc1cc([N+](=O)[O-])nn1CCCC(=O)Nc1cc(Oc2ccccc2)cc([N+](=O)[O-])c1	12	17	2	-3	8	5	/	/
SMILES	Beta cell apopt	T cruzi repl	CSC inhib	L major viab	SKKanGAS inh	Mdm2-MdmX inh	Mdm2 MdmX conf	Full FLuc ctr
Cc1cccc(N2CCN(S(=O)(=O)c3c(C)[nH]c(C)c3C(=O)N3CCCC3)CC2C)c1 (centres undefined)	-6	3	-6	/	-1	20	/	/
Cc1ccc2sc(N(CCCN(C)C)C(=O)c3ccc(S(=O)(=O)N4CCc5ccccc5C4)cc3)nc2c1C	/	48	15	/	6	98*	75*	51*
COc1ccc(N2CCN(CCCn3c(=S)[nH]c4ccccc4c3=O)CC2)cc1	8	?	33	/	2	86*	67*	47*
Cc1cnc(NC(=O)C2CC(=O)N(c3cccc(Cl)c3)C2)s1 (centres undefined)	13	20	45	/	9	93*	89*	82*
Cc1c(C(=O)Nc2cccc(Cl)c2)oc2ccc(S(=O)(=O)N3CCC4(CC3)OCCO4)cc12	35	-4	-2	52*	5	61*	67*	32
O=C(CNS(=O)(=O)/C=C/c1ccccc1)OC1CCOC1=O (centres undefined)	-2	-8	4	0	-6	-16	/	/
CCCn1c(=S)[nH]c2cc(C(=O)NCC3CCCO3)ccc2c1=O (centres undefined)	1	-14	14	4	4	15	/	/
CC/C(=C(\c1ccccc1)c1ccc(OCCN(C)C)cc1)c1ccccc1	1	8	99*	/	66*!	58*	22	/
Cc1[nH]c(=O)[nH]c(=O)c1NS(=O)(=O)c1ccccc1	2	-29	-15	3	-1	-9	/	/
O=C1/C(=C/c2cccnc2)CCc2c1[nH]c1ccccc21	-25	1	19	47	14	16	/	/
COc1ccc(C(=O)O/N=C(\N)c2ccc(Cl)cc2)cc1	4	-1	-5	/	-7	100*	34	163*
CN(C)c1ccc(C2CNC(c3ccc(Cl)c([N+](=O)[O-])c3)c3[nH]c4ccccc4c32)cc1 (centres undefined)	7	57*	/	/	15	54*	29	62*
O=C(Nc1ccc2c(c1)OCCO2)c1cc(-c2ccccn2)nc2ccc(Br)cc12	-1	3	-3	-2	-2	74*	41*	72*
CN1CCN(Cc2cc(COCc3ccccc3)c3cccnc3c2O)CC1	-2	77*	1	100*	3	60*	75*	30
CCc1[nH]nc(C(=O)NC2CCCc3c2cnn3-c2cc(C)cc(C)c2)c1C (centres undefined)	-7	9	19	/	7	76*	81*	95*
CCn1nc(NC(=O)C(C)C)c2cc3cccc(C)c3nc21	5	-1	-7	/	13	-4	/	/
